Reference: ChEMBL document CHEMBL1149528, “4-Phenyl-4-[1H-imidazol-2-yl]-piperidine derivatives as non-peptidic selective delta-opioid agonists with potential anxiolytic/antidepressant properties. Part 2” (Bioorg Med Chem Lett, 2007)

How the values were obtained:
[1] = species: Mus musculus; experiment: Anxiolytic activity in mouse assessed as lowest active dose by neonatal ultrasonic vocalization test; assay type: functional
How it was run: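 Neonatal mice; read-out is the number and duration of ultrasonic calls. The value is the lowest dose tested that gave a statistically significant reduction in calls.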

[2] = species: Mus musculus; experiment: Decrease in duration of immobility in mouse assessed as lowest active dose by tail suspension test
[3] = biological target: Kappa-type opioid receptor (Homo sapiens, UniProt P41145); experiment: Displacement of [3H]U-69593 from cloned human kappa opioid receptor
[4] = biological target: Mu-type opioid receptor (Homo sapiens, UniProt P35372); experiment: Displacement of [3H]DAMGO from cloned human mu opioid receptor
[5] = biological target: Delta-type opioid receptor (Homo sapiens, UniProt P41143); experiment: Displacement of [3H]DPDPE from cloned human delta opioid receptor
[6] = biological target: Opioid receptors; mu & delta (Homo sapiens) (UniProt P41143+P35372); experiment: Selectivity for delta opioid receptor over mu opioid receptor; assay type: protein assay
[7] = biological target: Opioid receptors; delta & kappa (Homo sapiens) (UniProt P41145+P41143); experiment: Selectivity for delta opioid receptor over kappa opioid receptor; assay type: protein assay
Chain of Opioid receptors; delta & kappa (Homo sapiens) (P41143 whole entry, looked up): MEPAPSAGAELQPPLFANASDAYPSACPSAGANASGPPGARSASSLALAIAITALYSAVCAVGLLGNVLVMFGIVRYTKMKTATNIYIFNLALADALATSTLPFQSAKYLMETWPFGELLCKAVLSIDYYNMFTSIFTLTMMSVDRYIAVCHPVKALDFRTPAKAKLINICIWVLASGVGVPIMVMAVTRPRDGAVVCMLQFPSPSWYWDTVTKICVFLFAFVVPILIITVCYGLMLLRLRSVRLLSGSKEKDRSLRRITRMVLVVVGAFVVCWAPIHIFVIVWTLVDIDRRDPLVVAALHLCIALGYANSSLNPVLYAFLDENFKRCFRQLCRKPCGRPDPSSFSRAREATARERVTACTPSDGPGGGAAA
Chain of Opioid receptors; delta & kappa (Homo sapiens) (P41145 whole entry, looked up): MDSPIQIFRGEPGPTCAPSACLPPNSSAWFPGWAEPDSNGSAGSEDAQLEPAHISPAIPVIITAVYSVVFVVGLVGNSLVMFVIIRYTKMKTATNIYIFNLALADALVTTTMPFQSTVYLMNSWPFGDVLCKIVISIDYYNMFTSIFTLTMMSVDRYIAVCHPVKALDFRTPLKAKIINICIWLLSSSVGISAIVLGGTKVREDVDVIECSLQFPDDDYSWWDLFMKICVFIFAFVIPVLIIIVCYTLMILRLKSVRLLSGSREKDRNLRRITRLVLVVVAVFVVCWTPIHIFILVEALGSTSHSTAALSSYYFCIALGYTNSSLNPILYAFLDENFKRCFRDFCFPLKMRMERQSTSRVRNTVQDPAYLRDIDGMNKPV

Chain of Kappa-type opioid receptor (P41145 whole entry): as the sequence (P41145 whole entry, looked up) above
Chain of Opioid receptors; mu & delta (Homo sapiens) (P35372 whole entry, looked up): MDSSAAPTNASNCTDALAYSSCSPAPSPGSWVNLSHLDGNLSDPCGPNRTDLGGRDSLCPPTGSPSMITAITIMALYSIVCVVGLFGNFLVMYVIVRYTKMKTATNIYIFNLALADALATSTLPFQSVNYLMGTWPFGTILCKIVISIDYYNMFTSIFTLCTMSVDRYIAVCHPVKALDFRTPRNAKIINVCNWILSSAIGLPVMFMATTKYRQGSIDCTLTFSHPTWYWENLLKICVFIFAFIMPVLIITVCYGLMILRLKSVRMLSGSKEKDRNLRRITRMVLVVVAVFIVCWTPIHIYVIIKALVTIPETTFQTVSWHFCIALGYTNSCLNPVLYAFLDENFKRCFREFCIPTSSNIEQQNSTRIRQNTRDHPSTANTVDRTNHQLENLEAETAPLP
Chain of Opioid receptors; mu & delta (Homo sapiens) (P41143 whole entry, looked up): as the sequence (P41143 whole entry, looked up) above
Chain of Mu-type opioid receptor (P35372 whole entry): as the sequence (P35372 whole entry, looked up) above
Chain of Delta-type opioid receptor (P41143 whole entry): as the sequence (P41143 whole entry, looked up) above

Row | Structure (SMILES) | Ki [3] [nM] | Ki [4] [nM] | Ki [5] [nM] | Ratio Ki [6] | other results
1 | CCOC(=O)N1CCC(c2ccccc2)(c2nccn2Cc2ccccc2)CC1 |  |  |  |  | Activity [1]: 10 mg/kg; Activity [2]: 30 mg/kg
2 | Cc1cc(C)cc(C(=O)N2CCC(c3ccccc3)(c3nccn3Cc3ccccc3)CC2)c1 | 284 | > 465 |  |  | 
3 | CCOC(=O)N1CCC(c2ccccc2)(c2nccn2CC2CCCCC2)CC1 |  | > 465 | 147 | > 3.2 | 
4 | CCOC(=O)N1CCC(c2ccccc2)(c2nccn2Cc2cccc(OC)c2)CC1 | 366 | > 4650 |  |  | 
5 | CCOC(=O)N1CCC(c2ccccc2)(c2nccn2Cc2ccc3ccccc3c2)CC1 | 3120 | > 465 | 642 | > 0.7 | Ratio Ki [7]: 4.8
6 | CC(c1ccccc1)n1ccnc1C1(c2ccccc2)CCN(C(=O)c2ccccc2)CC1 (stereo not drawn) | 334 | > 4650 |  |  | 
7 | CCCOC(=O)N1CCC(c2ccccc2)(c2nccn2Cc2ccccc2)CC1 | > 4650 | > 465 |  |  | 
8 | CCCCOC(=O)N1CCC(c2ccccc2)(c2nccn2Cc2ccccc2)CC1 | 188 | > 465 |  |  | 
9 | CC(C)(C)OC(=O)N1CCC(c2ccccc2)(c2nccn2Cc2ccccc2)CC1 | 84 | > 465 |  |  | 
10 | CCOC(=O)N1CCC(c2ccccc2)(c2nccn2C/C=C/c2ccccc2)CC1 |  | > 465 | 280 | > 1.6 | 
11 | CCOC(=O)N1CCC(c2ccccc2)(c2nccn2Cc2ccc(C(=O)OC)cc2)CC1 | 25 | > 465 |  |  | 
12 | COC(=O)c1ccc(Cn2ccnc2C2(c3ccccc3)CCN(C(=O)c3ccccc3)CC2)cc1 | 88 | > 4650 |  |  | 
13 | COC(=O)N1CCC(c2ccccc2)(c2nccn2Cc2ccccc2)CC1 |  | > 4650 |  |  | 
14 | CCOC(=O)N1CCC(c2ccccc2)(c2nccn2Cc2ccccn2)CC1 |  | > 465 | 173 | > 2.7 | 
15 | O=C(Cc1ccccc1)N1CCC(c2ccccc2)(c2nccn2Cc2ccccc2)CC1 |  | > 465 |  |  | 
16 | CCN(CC)C(=O)c1ccc(Cn2ccnc2C2(c3ccccc3)CCN(C(=O)c3ccccc3)CC2)cc1 |  | > 4650 | 158 | > 29 | 
17 | CC(C)OC(=O)N1CCC(c2ccccc2)(c2nccn2Cc2ccccc2)CC1 | 201 | > 465 |  |  | 
18 | COCC(=O)N1CCC(c2ccccc2)(c2nccn2C(C)c2ccccc2)CC1 (stereo not drawn) | > 4650 | > 4650 |  |  | 

Row | Structure (SMILES) | Ki [3] [nM] | Ki [4] [nM] | Ki [5] [nM] | Ratio Ki [6] | other results
19 | CC(=O)N1CCC(c2ccccc2)(c2nccn2Cc2ccccc2)CC1 | 1010 | > 465 |  |  | 
20 | CCOC(=O)N1CCC(c2ccccc2)(c2nccn2C(C)c2ccccc2)CC1 (stereo not drawn) | 62 | > 465 |  |  | 
21 | O=C(C1CC1)N1CCC(c2ccccc2)(c2nccn2Cc2ccccc2)CC1 |  | > 465 | 23 | > 20 | 
22 | COCC(=O)N1CCC(c2ccccc2)(c2nccn2Cc2ccccc2)CC1 | 622 | > 465 |  |  | 
23 | O=C(OC1CCCCC1)N1CCC(c2ccccc2)(c2nccn2Cc2ccccc2)CC1 | 121 | > 465 | 7.4 | > 63 | Ratio Ki [7]: 16
24 | COCC(=O)N1CCC(c2ccccc2)(c2nccn2Cc2ccc(C(=O)OC)cc2)CC1 | 65 | > 4650 |  |  | 
25 | COC(=O)c1cccc(Cn2ccnc2C2(c3ccccc3)CCN(C(=O)c3ccccc3)CC2)c1 |  | > 465 | 85 | > 5.5 | 
26 | O=C(c1cc(C(F)(F)F)cc(C(F)(F)F)c1)N1CCC(c2ccccc2)(c2nccn2Cc2ccccc2)CC1 |  | > 465 | 29 | > 16 | 
27 | CCOC(=O)N1CCC(c2ccccc2)(c2nccn2Cc2ccc(OC)cc2)CC1 | 201 | > 4650 |  |  | 
28 | CCOC(=O)N1CCC(c2ccccc2)(c2nccn2Cc2cccc(F)c2)CC1 | > 4650 | > 465 |  |  | 
29 | O=C(OCc1ccccc1)N1CCC(c2ccccc2)(c2nccn2Cc2ccccc2)CC1 | 121 | > 465 |  |  | 
30 | CC(C)(C)C(=O)N1CCC(c2ccccc2)(c2nccn2Cc2ccccc2)CC1 |  | > 4650 |  |  | 
31 | O=C(c1ccccc1)N1CCC(c2ccccc2)(c2nccn2Cc2ccccc2)CC1 | 124 | > 4650 |  |  | Activity [1]: < 1 mg/kg; Activity [2]: 10 mg/kg
32 | CCOC(=O)N1CCC(c2ccccc2)(c2nccn2Cc2ccc(O)cc2)CC1 | 108 | > 465 |  |  | 
33 | CCOC(=O)N1CCC(c2ccccc2)(c2nccn2Cc2ccc(F)cc2)CC1 |  | > 465 | 51 | > 6.5 | 
34 | CCC(=O)N1CCC(c2ccccc2)(c2nccn2Cc2ccccc2)CC1 |  | > 465 |  |  | 
35 | Cc1cc(C)c(C(=O)N2CCC(c3ccccc3)(c3nccn3Cc3ccccc3)CC2)c(C)c1 |  | > 4650 | 125 | > 37 | 
36 | CC(C)C(=O)N1CCC(c2ccccc2)(c2nccn2Cc2ccccc2)CC1 | 621 | > 465 | 48 | > 10 | Ratio Ki [7]: 13
